Bioassay records: PubChem, several laboratories
bCat nuc transl: beta-catenin nuclear translocation modulation. HeLa beta-catenin nuclear translocation, immunofluorescence imaging. nuclear translocation activity, % at 5 µM. actives 0.3% (n = 190,000). AID 1665;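 active = nuclear translocation activity above 50% at 5 µM, with a well cell count of 50 or more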;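 also: per-cell ratio of nuclear to cytoplasmic median beta-catenin stain intensity; plate controls were DMSO negative control for no effect and GSK-3 inhibitor IX positive control for full effect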
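Test system: human HeLa cell line; Doses: 5 µM primary, 0.02–20 µM confirmation; Incubation: 24 h compound exposure, 37°C; Detection: beta-catenin immunofluorescence imaging with DAPI; Read-out: beta-catenin nuclear/cytoplasmic ratio, % activation.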
NPY-Y1 antag: blocks the human neuropeptide Y Y1 receptor. P25929. HEK293-CNG Y1 cells, membrane potential fluorescence; NPY at EC95, then isoproterenol. inhibition, % at 3.6 µM. actives 1% (n = 200,000);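 active = inhibition above the campaign mean inhibition of all tested compounds plus 3 SD, cut at about 20% in these data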;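 also: 0% = DMSO wells given NPY plus isoproterenol and 100% = isoproterenol alone without NPY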
Target sequence (P25929 whole entry, looked up): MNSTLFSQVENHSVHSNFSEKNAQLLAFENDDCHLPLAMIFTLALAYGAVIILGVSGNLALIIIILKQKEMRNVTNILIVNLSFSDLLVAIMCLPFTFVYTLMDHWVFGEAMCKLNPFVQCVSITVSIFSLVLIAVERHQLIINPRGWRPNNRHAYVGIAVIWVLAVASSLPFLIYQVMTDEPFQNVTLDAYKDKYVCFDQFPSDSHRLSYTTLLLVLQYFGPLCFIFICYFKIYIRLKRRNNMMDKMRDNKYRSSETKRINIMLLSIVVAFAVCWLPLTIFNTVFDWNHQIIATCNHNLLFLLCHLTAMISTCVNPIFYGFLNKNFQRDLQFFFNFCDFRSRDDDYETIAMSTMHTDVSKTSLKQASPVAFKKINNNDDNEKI
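Material: HEK293 Y1/CNG channel cell line | Also added: NPY (25 nM), isoproterenol (1 µM), Ro 20-1724 (25 µM) | Compound: One concentration, 3.6 µM, in 0.4% DMSO | Schedule: 3 h dye uptake, 1 h room-temperature compound, 45 min post-isoproterenol | Signal: Membrane-potential fluorescent dye readout | Read-out: % inhibition of NPY effect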
NPY-Y1 PAM-ag: potentiators or agonists of human neuropeptide Y receptor Y1; P25929; NPY-Y1 expressing cells, potentiator/agonist activation; activation, % at 3.6 µM; actives 0.37% (n = 220,000); in the data active = activation above about 33%, passing the limit was not always enough;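 also: cells stimulated with NPY at EC10 then isoproterenol at EC100; 0% = low agonist plus stimulus and 100% = saturating agonist plus stimulus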
NPY2 pot ag: human NPY-Y2 potentiation or agonism, primary screen | activation, % at 3.6 µM | AID 1359 | cells expressing NPY-Y2, potentiator/agonist read-out | actives 0.45% (n = 220,000); in the data active = activation above about 27%;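 also: cells stimulated with NPY near EC25 plus isoproterenol at EC100; 0% = vehicle plus submaximal agonist and 100% = vehicle plus saturating agonist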
NPY-Y2 antag: NPY-Y2 (human) receptor antagonism; actives 0.99% (n = 140,000); inhibition, % at 2.7 µM; NPY-Y2 expressing cells, antagonist mode; in the data active = inhibition above about 17%;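 also: 0% = vehicle with agonist challenge and 100% = reference antagonist with challenge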
MT stabilizer: microtubule stabilizers in HeLa cells; % tubulin-high responders, % at 10 µM; actives 0.83% (n = 200,000); HeLa tubulin immunostaining HCS, 24 h; share of cells brighter than vehicle mean+2SD;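 active = plate Z-score above 3 for both tubulin-high and condensed-nucleus cell shares, with cell loss under 80%, at 10 µM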;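 also: anti alpha tubulin signal scored within the nucleus-defined area of each cell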
Active calls of the source: *; . = no result shown. Most compounds without a hit are left out; they make up all but 2.6% or so of the library.

SMILES | bCat nuc transl | NPY-Y1 antag | NPY-Y1 PAM-ag | NPY2 pot ag | NPY-Y2 antag | MT stabilizer
COc1ccc(C2C=C(c3ccc(Br)cc3)Nc3nc(N4C(=O)CCC4=O)nn32)cc1 (centres undefined) | 2 | -2 | 2 | -2 | 1 | 2
Cc1ccc(/C=C/C(=O)NC2CCCCCCC2)o1 | -3 | 4 | -7 | 3 | 6 | 3
Cc1ccc(C)c2nc(Cl)c(C3NC(=O)c4ccccc4N3)cc12 (centres undefined) | 14 | 10 | -16 | -25 | . | 16*
Cc1ccc(SCc2[nH]nc3c2C(c2ccc(C)o2)C(C#N)=C(N)O3)cc1 (centres undefined) | 0 | 120* | -46 | -20 | 79* | 4
Cc1cc2c(OCC(O)CNC(C)(C)C)cccc2[nH]1 (centres undefined) | 0 | -19 | 111* | 105* | 3 | 3
C=CCn1c(=O)[nH]c2cc(C(=O)N3CC=C(c4ccccc4)CC3)ccc2c1=O | 2 | 5 | -19 | 0 | . | 2
CN1C/C(=C/c2cccnc2)C(=O)/C(=C/c2cccnc2)C1 | 2 | -2 | -25 | -3 | 4 | 53*
COc1ccc(OC)c(C2C3=C(COC3=O)Nc3cc4c(cc32)OCO4)c1 (centres undefined) | 111* | 5 | -15 | -21 | 5 | 10
Cc1[nH]c2ccccc2c1C(=O)CSc1nc2ccccc2c(=O)n1CCCN1CCOCC1 | 1 | 1 | -23 | -16 | 6 | 2
O=C(COc1ccc(S(=O)(=O)N2CCOCC2)cc1)Nc1ccc2c(c1)OCCO2 | . | 0 | -13 | -15 | 1 | 2
CCC(c1nnnn1CCC(C)C)N1CCC(C(N)=O)CC1 (centres undefined) | -1 | 3 | 5 | 0 | 1 | 2
COc1ccc(CC(=O)Nc2ccccc2C(=O)N2CCOCC2)cc1 | -1 | 2 | 12 | 11 | 2 | 4
CCOC(=O)c1ccc(N2C(=O)c3n[nH]c(C)c3C2c2ccc(OC)c(OC)c2)cc1 (centres undefined) | 2 | 4 | -8 | -16 | 4 | 38*
CC(C)(C)n1nnnc1C(c1cccs1)N(Cc1ccccc1)Cc1ccco1 (centres undefined) | 2 | 27* | -10 | -10 | 20* | 2
CCCN(c1ccc(C(C)C)cc1)S(=O)(=O)c1c(C)noc1C | -13 | 22* | 0 | -5 | 28* | 2
CCCCCCCCCCCCCCCCn1cc[n+](C)c1 | 18 | 3 | 49 | 37 | . | 72*
COc1ccc(-c2cc(=Nc3c(C)n(C)n(-c4ccccc4)c3=O)c3ccccc3o2)cc1 | 2 | 8 | -15 | -3 | . | 6
COc1cccc(-c2cc(C(F)(F)F)nc(NCc3ccco3)n2)c1 | -2 | 14 | 24 | -11 | 14 | 11
O=C(NCc1ccco1)C(c1ccco1)N(Cc1cccs1)C(=O)Cn1nnc2ccccc21 (centres undefined) | 1 | 1 | -16 | 4 | 3 | 3
CC1C(c2ccccc2)N(C)C(c2ccccc2)C(C)C1(O)C#Cc1ccccc1 (centres undefined) | 3 | 14 | -34 | -12 | 18* | 3
O=C(O)c1ccc(N/N=C/c2ccc(-c3ccccc3Cl)o2)cc1 | 7 | . | 1 | 17 | . | .
COc1cc([N+](=O)[O-])c(C(=O)N2CCOCC2)c([N+](=O)[O-])c1 | -3 | 1 | -16 | 5 | 1 | 1
C=CCc1cc(C)ccc1OCC(O)CN1CCN(c2ccccc2)CC1 (centres undefined) | -1 | -7 | 54* | 56* | 9 | 4
Cc1cc(NC(=O)CSc2nc(C(C)(C)C)nc3ccccc23)no1 | 11 | 2 | 2 | -2 | . | 14*
COC(=O)c1ccc(NC(=O)Cn2c(-c3nonc3N)nc3ccccc32)cc1 | 4 | -1 | 4 | 22 | . | 2
SMILES | bCat nuc transl | NPY-Y1 antag | NPY-Y1 PAM-ag | NPY2 pot ag | NPY-Y2 antag | MT stabilizer
O=C(c1ccccn1)N(Cc1ccco1)C1(C(=O)NC2CCCC2)CCCCC1 | . | 34* | 0 | -7 | 53* | 2
O=C(O)C(Cc1c[nH]c2ccccc12)N1C(=O)C2C3c4ccccc4C(c4ccccc43)[C@@H]2C1=O (some centres undefined) | 1 | . | 4 | 0 | . | .
Cc1cccc(-n2c(O)c(C=NC3CCS(=O)(=O)C3)c3ccccc3c2=O)c1C (centres undefined) | -1 | . | 5 | 22 | . | .
CN(Cc1nc(Cc2ccccc2F)no1)Cc1cccc2ncccc12 | 1 | 1 | -20 | -1 | . | 3
CCOC(=O)c1cccc2c1-c1ccccc1/C2=N/O | -1 | 4 | -21 | -9 | 6 | 4
CCCCNC(=O)c1onc(CSc2cccc(F)c2)c1C(=O)O | 0 | 17 | -23 | -27 | 17 | 2
CC1=CC(C)(C)N(C(=O)CSc2nnc(N)s2)c2c(C)cc(C)cc21 | 0 | 7 | 70* | 24 | 2 | 0
